An excerpt weighted towards active compounds, which were near 3.8% of everything screened.
KCNK3 block: human KCNK3 channel inhibitors, primary screen, CHO cells, FluxOR thallium flux, B-score | 340,000 compounds, 0.84% hits | AID 602410, 2012 | B-score at 10 µM | FluxOR fluorescence; active compounds read low;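 active = B-score under library mean minus 4 SD, starting fluorescence ratio at most library mean plus 5 SD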;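 note: more negative B-score means stronger inhibition of thallium flux through KCNK3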
Target sequence (O14649 whole entry, looked up): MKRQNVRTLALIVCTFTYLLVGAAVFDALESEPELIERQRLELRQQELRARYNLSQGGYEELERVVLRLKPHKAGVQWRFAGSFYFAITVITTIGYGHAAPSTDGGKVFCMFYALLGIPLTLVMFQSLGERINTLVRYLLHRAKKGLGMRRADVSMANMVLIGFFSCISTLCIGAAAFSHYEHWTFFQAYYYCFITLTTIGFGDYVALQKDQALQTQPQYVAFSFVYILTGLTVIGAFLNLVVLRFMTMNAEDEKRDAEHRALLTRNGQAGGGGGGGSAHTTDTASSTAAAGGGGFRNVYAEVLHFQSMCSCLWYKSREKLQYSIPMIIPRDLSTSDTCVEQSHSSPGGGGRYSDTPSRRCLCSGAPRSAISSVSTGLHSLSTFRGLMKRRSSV
KCNK9 inh: KCNK9 potassium channel inhibitors, primary screen, HEK293 cells, thallium flux. FluxOR thallium flux fluorescence; active compounds read low. 310,000 compounds, 1.2% hits. B-score at 10 µM;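 active = ratio B-score over 3 SD below the library mean, with starting fluorescence within 5 SD of its mean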;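 note: negative B-score means less thallium flux so channel inhibition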
Kir21 inh: inhibitors of mouse Kir2.1 inward-rectifier potassium channel; Inward rectifier potassium channel 2 (Mus musculus), P35561; HEK293-Kir2.1, FluxOR thallium flux fluorescence; active compounds read low; B-score at 10 µM; 310,000 compounds, 0.85% hits; AID 1672, 2009;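 active = fluorescence ratio B-score at or below minus 3 SD of library scores, with starting-brightness B-score within 2 SD, cut at about -4.2 in these data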;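 note: channel flux triggered by added potassium and thallium sulfate stimulus; B-score of peak minus minimum fluorescence over baseline after thallium stimulus; more negative B-score means stronger Kir2.1 block with less thallium influx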
KCNQ1 block: inhibitors of human KCNQ1 channel, primary screen, cell-based, thallium flux, high-throughput; CHO-K1 KCNQ1, FluxOR thallium flux fluorescence; active compounds read high; B-score at 10 µM; 310,000 compounds, 1.3% hits;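 active = compounds whose thallium flux B-score, printed positive for inhibition, exceeds three library SD while starting fluorescence stays within three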;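 note: channel opened by potassium depolarization with thallium stimulus after 20 min compound exposure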
hERG protect: hERG rescue from dofetilide block, primary screen, cell-based, CHO-hERG, FluxOR thallium flux, dofetilide IC70 | dofetilide IC70 present | Voltage-gated inwardly rectifying potassium channel KCNH2 (Homo sapiens), Q12809 | activation (rescue from dofetilide block), less the hit threshold, % at 10 µM | 310,000 compounds, 0.51% hits;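 active = activation above the mean of controls blocked by dofetilide plus 5 SD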;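 note: thallium influx through hERG after potassium depolarization seen as dye fluorescence rise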
KCNQ1 pot: potentiators or activators of KCNQ1 channel, primary screen, cell-based, thallium flux, high-throughput; Potassium voltage-gated channel subfamily KQT member 1 (Homo sapiens), P51787; CHO-K1 KCNQ1, thallium flux FluxOR fluorescence; active compounds read high; B-score at 10 µM; 310,000 compounds, 0.35% hits;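 active = fluorescence ratio B-score, a plate-corrected score, at least three library SD, with initial intensity B-score within 5 SD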
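Material: CHO-K1 cells stably expressing KCNQ1. Medium: assay buffer for compound exposure, DMSO matched across wells. Reagent: K+/Tl+ depolarizing stimulus. Compound dosing: single-concentration screen. Times: 37 °C overnight plating, 90-min dark dye load, 20-min compound pretreatment. Technique: FluxOR Tl+ flux fluorescence.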
* hit, by the source's call; i = inactive; · = no result given.

SMILES	KCNK3 block	KCNK9 inh	Kir21 inh	KCNQ1 block	hERG protect	KCNQ1 pot
COc1ccc([N+](=O)[O-])cc1NC(=O)C(C)Sc1ccccc1 (stereo not drawn)	i	i	-0.09	i	-6	i
Cc1ccc(S(=O)(=O)C(C#N)c2nc3ccccc3nc2N2CCN(C)CC2)cc1 (stereo not drawn)	i	i	0.52	i	-7	i
CCOc1ccc(NC(C)c2cc(Cl)ccc2O)cc1 (stereo not drawn)	i	i	0.66	i	-5	i
CC(OC(=O)CC1CC2CCC1C2)C(=O)Nc1cccc(S(=O)(=O)N2CCOCC2)c1 (stereo not drawn)	i	i	-0.11	i	-18	i
Cc1ccccc1S(=O)Cc1ccc(C(=O)N2CCN(C(=O)c3ccco3)CC2)o1 (stereo not drawn)	i	i	1.3	i	-7	i
COc1cc(NC(=S)N2CCCC2)cc(OC)c1	i	i	3	i	-5	i
Oc1c(N=NC(=S)Nc2ccccc2F)c2ccccc2n1Cc1cccc(Cl)c1	i	i	0.33	i	16*	i
Cc1ccc(S(=O)(=O)NCc2ccc(C(=O)NCCCN3CCC(Cc4ccccc4)CC3)cc2)cc1	i	i	-3.9	6*	-21	i
O=C(Nc1cccc(Cl)c1)N1CCN2C(=O)c3ccccc3C12c1ccccc1 (stereo not drawn)	i	i	0.93	11*	-11	i
Cc1sc2ncnc(N3CCC(C)CC3)c2c1C	i	i	1.5	i	-12	i
Cc1nc2c(C(=O)N3CCN(c4ccccn4)CC3)cnn2c(C)c1Cc1cccc(Cl)c1	i	i	-1.6	i	-18	7*
Cc1ccc(NC(=O)c2c([N+](=O)[O-])c(C(C)(C)C)nn2C)cc1	i	i	1.5	i	24*	i
O=c1cc(CNc2cc(C(F)(F)F)cc(C(F)(F)F)c2)nc2sccn12	i	-7.4*	-0.26	i	-3	i
c1ccc(-c2ccccc2OCCCCn2ccnc2)cc1	i	i	-4.8*	i	-12	i
CSCC[C@H](NS(=O)(=O)c1ccc(C(C)=O)cc1)c1nnc2ccccn12	i	i	-0.07	i	-4	i
O=C1c2ccccc2C(Nc2ccc(-c3nc4ccccc4[nH]3)cc2)N1Cc1ccco1 (stereo not drawn)	-11*	i	0.48	i	-13	i
C=CCn1c(CSc2nc3ccccc3s2)nnc1SCC(=O)NCc1ccccc1	i	i	-5.2*	i	-6	i
CCOC(=O)SC1=N/C(=C\c2ccc(N(C)C)cc2)C(=O)S1	i	i	-2	i	-7	8*
N#CC(CC(=O)c1ccc(F)cc1)c1ccc2c(c1)OCO2 (stereo not drawn)	i	i	0.02	i	-3	i
CC(=O)Nc1ccc(C=NNc2ccc([N+](=O)[O-])cc2S(=O)(=O)Nc2ccccc2C(=O)O)cc1	i	·	·	·	·	·
Nc1ncnc(Oc2cccc3cccnc23)c1[N+](=O)[O-]	i	i	0.53	i	2	i
Cc1sc2ncnc(SCC(=O)Nc3ccc(S(=O)(=O)N4CCOCC4)cc3)c2c1C	i	·	·	·	·	·
O=C(O)c1cccc(NC(=O)c2ccc3c(c2)C(=O)N(C2CCCCC2)C3=O)c1	i	i	0.04	i	-4	i
O=C(CCN1CCOCC1)NNC(=S)NC(=O)c1ccc(Br)cc1	i	i	0.09	6*	-18	i
O=S(=O)(c1ccc(N2CCC(c3ccc(Cl)cc3)=N2)cc1)N(CCO)CCO	i	i	0.44	i	-10	i
SMILES	KCNK3 block	KCNK9 inh	Kir21 inh	KCNQ1 block	hERG protect	KCNQ1 pot
Cc1cc(=O)oc2cc(OCCSCCN3CCCCC3)ccc12	i	i	1.2	i	-9	i
CN(CC(=O)Nc1ccccc1Cl)C(=O)COC(=O)C1CCN(c2ccc(C(F)(F)F)cn2)CC1	i	i	-0.8	i	-13	i
Cc1cccc(/C=N/NC(=O)c2cc(Br)ccc2O)n1	i	i	1.4	i	0	11*
CC(C)(O)C(=O)NNC(=S)Nc1ccc(F)c(Cl)c1	i	i	0.42	i	-17	i
COc1ccc(-c2nc(=S)c3ccc4ccccc4c3[nH]2)cc1	i	i	0.01	i	63*	77*
CCOc1ccc(S(=O)(=O)NCCc2ccccn2)cc1	i	·	·	·	·	·
Cc1ccc(S(=O)(=O)N(C)C)cc1-n1c(SCC(=O)Nc2ccccc2)nc2ccccc2c1=O	i	-7.9*	-0.84	i	-12	i
COc1cc(CNCCNC(=O)c2nonc2N)ccc1OCc1ccc(Cl)cc1	i	i	-6.7*	i	-23	i
Cc1ccc(C)c(N2CCN(C(=O)CCc3nc(-c4ccccc4C)no3)CC2)c1	-9.2*	·	·	·	·	·
NC(N)=N/N=C/c1ccc(OS(=O)(=O)c2ccccc2)cc1	i	i	-10*	i	-23	i
COCCCNC(=S)NNC(=S)Nc1cccc(Cl)c1	i	i	0.87	6*	-9	i
CCCCn1c(=O)[nH]c(=O)c2c1nc(Cn1ncc(Cl)c(Cl)c1=O)n2CCC	i	i	0.06	i	-17	11*
Cc1cccc(NC2SC(=O)NC2=O)c1 (stereo not drawn)	i	i	-0.21	i	-17	i
COc1ccc(C(=O)NC(=S)Nc2ccc(CN3CCCCC3)cc2)cc1Cl	i	i	-0.48	i	-23	i
CC(OC(=O)c1nn(C)c(=O)c2ccccc12)C(=O)NCc1ccc2c(c1)OCO2 (stereo not drawn)	i	i	0.01	i	-17	i
Oc1c(N=NC(=S)Nc2ccccc2F)c2ccccc2n1Cc1ccc(F)cc1	i	i	1.9	i	55*	15*
O=C(NCC(c1ccco1)N1CCN(c2ccccc2F)CC1)c1ccc2c(c1)OCO2 (stereo not drawn)	i	i	1.3	i	-10	i
NC(=O)c1ccccc1NC(=O)COC(=O)CSCc1cccc(Cl)c1	i	·	·	·	·	·
C=CCn1c(SCc2ccccc2C#N)nnc1-c1cc(Br)ccc1O	i	i	-8.3*	i	-26	i

Source: PubChem BioAssay
